ChEMBL document CHEMBL4346690, “Structure-activity relationship studies of (E)-3,4-dihydroxystyryl alkyl sulfones as novel neuroprotective agents based on improved antioxidant, anti-inflammatory activities and BBB permeability” (Eur J Med Chem, 2019)
Each block holds one molecule with its values, some of them ahead of it. Calls of active or inactive are those of the source. The calls are words filed in the database; no cut-off is given here.

How the values were obtained:
[1] = Cytotoxicity against […] BV2 cells assessed as cell viability at 100 uM after 24 hrs by MTT assay; assay type: cell-based; details: read-out: Activity
How it was run: (§1)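 Cells kept in high-glucose DMEM with 10% FBS and 1% PS at 37 °C, 5% CO2. Plated 1 day, then compounds for 24 h; viability by MTT at 100 µM as ODtreated/ODcontrol × 100%, untreated = 100%. Mean ± SD, n = 3.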

PC-12 [2] = experiment: Neuroprotection against H2O2-induced cell death in rat PC12 cells assessed as increase in cell viability at 2.5 to 5 uM preincubated for 3 hrs followed by H2O2 addition and measured after 3 hrs by MTS assay; assay type: functional, cell-based
How it was run: (§2)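 PC12 cells plated at 2 × 10^5 cells mL−1 for 1 day, pretreated 3 h with compounds, then H2O2 (final 400 µM) for 3 h. Viability by MTS at 490 nm relative to untreated cells (100%); single-concentration tests at 2.5, 5, 10 µM and IC50 values; mean ± SD, n = 3.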

[3] = Antioxidant activity assessed as DPPH radical scavenging activity after 1 hr by […]; assay type: functional
How it was run: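 DPPH (0.2 mM) in ethanol mixed with sample, kept 1 h at room temperature, absorbance read at 517 nm. Scavenging % = [1−(Ac−Ab)/A0]×100, where Ab is the sample in ethanol without DPPH and A0 is the ethanol+DPPH control. EC50 reported; vitamin C used as reference antioxidant; mean ± SD, n = 3.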

PC-12 [4] = experiment: Neuroprotection against H2O2-induced cell death in rat PC12 cells assessed as increase in cell viability at 5 uM preincubated for 3 hrs followed by H2O2 addition and measured after 3 hrs by MTS assay relative to CAPE; assay type: functional
How it was run: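 PC12 cells plated at 2 × 10^5 cells/mL for 1 day, pretreated with compound (2.5, 5, 10 µM) for 3 h, then H2O2 added (final 400 µM) for 3 h. Viability read by MTS at 490 nm, untreated cells = 100%. Mean ± SD, n = 3.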

PC-12 [5] = experiment: Neuroprotection against H2O2-induced cell death in rat PC12 cells assessed as decrease in early apoptotic cells at 10 uM preincubated for 3 hrs followed by H2O2 addition and measured 3 hrs by Annexin V-FITC/propidium iodide staining based fluorescence microscopic method; assay type: functional
How it was run: (§3)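 PC12 cells (1.5 × 10^5 cells mL−1, 35 mm dishes) plated 1 day, pretreated 3 h at 2.5 or 10 µM, then exposed to H2O2 (final 400 µM) for 3 h. Washed with ice-cold PBS, stained with Annexin V-FITC and PI in binding buffer for 5 min at 25 °C in the dark, and counted by fluorescence microscopy as early (AV+) or late (AV+PI+) apoptotic cells.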

PC-12 [6] = experiment: Neuroprotection activity in rat PC12 cells assessed as reduction in 6-OHDA-induced cell damages at 10 uM preincubated for 3 hrs followed by H2O2 addition and measured after 24 hrs by MTT assay relative to control; assay type: functional, cell-based; details: in the assay text read “6-OHDA addition” for “H2O2 addition”
How it was run: (§4)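 PC12 cells plated at 2 × 10^5 cells mL−1 for 1 day, pretreated 3 h with compounds at 2.5, 5 or 10 µM, then 6-OHDA (final 250 µM) added for 24 h. Viability by MTT, absorbance 570 nm; untreated cells = 100%; mean ± SD, n = 3.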

[7] = Anti-neuroinflammatory activity in […] BV2 cells assessed as reduction in LPS-induced NO production preincubated for 3 hrs followed by LPS stimulation for 24 hrs by Griess assay; assay type: functional, cell-based; details: BV-2
How it was run: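 BV2 microglia seeded 3 × 10^5 cells mL−1 for 1 day; compounds in medium added for 3 h, then LPS (final 100 ng mL−1) for a further 24 h. Supernatant mixed with Griess reagent, absorbance at 540 nm. Inhibition % from NO release of LPS-only, unstimulated and compound+LPS wells; IC50 reported; mean ± SD, n = 3.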

PC-12 [8] = experiment: Neuroprotection activity in rat PC12 cells assessed as reduction in 6-OHDA-induced cell damages at 2.5 uM preincubated for 3 hrs followed by H2O2 addition and measured after 24 hrs by MTT assay relative to control; assay type: functional, cell-based; details: in the assay text read “6-OHDA addition” for “H2O2 addition”; how it was run: as §4
PC-12 [9] = experiment: Neuroprotection against H2O2-induced cell death in rat PC12 cells assessed as decrease in apoptotic cells at 2.5 uM preincubated for 3 hrs followed by H2O2 addition and measured 3 hrs by Annexin V-FITC/propidium iodide staining based fluorescence microscopic method; assay type: functional; how it was run: as §3
[10] = Cytotoxicity against […] BV2 cells assessed as cell viability at 0.625 to 40 uM after 24 hrs by MTS assay; assay type: cell-based; details: read-out: Activity
How it was run: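 Viability of BV2 cells read by MTS under the NO-assay conditions: 3 h compound (0.625–40 µM) pretreatment followed by LPS 100 ng mL−1 for 24 h.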

[11] = Cytotoxicity against rat PC12 cells assessed as cell viability at 100 uM after 24 hrs by MTT assay; assay type: cell-based, PC-12; details: read-out: Activity; how it was run: as §1
PC-12 [12] = experiment: Neuroprotection activity in rat PC12 cells assessed as reduction in H2O2-induced cell death preincubated for 3 hrs followed by H2O2 addition and measured after 3 hrs by MTS assay; assay type: functional, cell-based; how it was run: as §2
[13] = Potency index, ratio of IC50 for (E)-4-(2-((3-phenylpropyl)sulfonyl)vinyl)benzene-1,2-diol to IC50 for test compound for anti-neuroinflammatory activity in […] BV2 cells; assay type: functional
PC-12 [14] = experiment: Neuroprotection against H2O2-induced cell death in rat PC12 cells assessed as decrease in late apoptotic cells at 10 uM preincubated for 3 hrs followed by H2O2 addition and measured 3 hrs by Annexin V-FITC/propidium iodide staining based fluorescence microscopic method; assay type: functional; how it was run: as §3
[15] = Inhibition of soybean 15-LOX using arachidonic acid or linoleic acid as substrate incubated for 10 mins by colorimetric lipoxygenase inhibitor screening assay kit method; parameters: species or system Glycine max
How it was run: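 Soybean 15-LOX in a colorimetric kit: enzyme plus compound (1.25–100 µM, in assay buffer), reaction started with arachidonic or linoleic acid substrate, shaken at least 10 min. Chromogen added to stop and develop, absorbance at 490–500 nm; IC50 determined, mean ± SD, n = 3.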

[16] = Potency index, ratio of IC50 for CAPE to IC50 for test compound for anti-neuroinflammatory activity in […] BV2 cells; assay type: functional

SMILES: O=S(=O)(/C=C/c1ccc(O)c(O)c1)CCCC1CCCC1
- viability at 24 h, 100 µM [1]: 72.4%
- Activity (PC-12 [2]): Active
- EC50 [3]: 6.3 µM
- Activity (PC-12 [4]): 30%
- Activity (PC-12 [5]): Active
- Activity (PC-12 [6]): Active
- IC50 [7]: 1.6 µM
- Activity (PC-12 [8]): Active
- Activity (PC-12 [9]): Active
- viability at 24 h, up to 40 µM [10]: > 90%
- viability at 24 h, 100 µM [11]: 70.5%
- IC50 (PC-12 [12]): 1.28 µM
- Ratio IC50 [13]: 8
- Activity (PC-12 [14]): Active
- IC50 [15]: 103 µM
- Ratio IC50 [16]: 4

- IC50 [15]: 2.1 µM
SMILES: CC(Cc1ccc(O)c(O)c1)C(C)Cc1ccc(O)c(O)c1 (stereo not drawn) [NORDIHYDROGUAIARETIC ACID]

- EC50 [3]: 11.5 µM
- IC50 [7]: 13.4 µM
- IC50 [15]: 140 µM
SMILES: O=S(=O)(/C=C/c1ccc(O)c(O)c1)CCCc1ccccc1
- viability at 24 h, 100 µM [1]: 72%
- Activity (PC-12 [5]): Active
- Activity (PC-12 [6]): Active
- Activity (PC-12 [9]): Active
- viability at 24 h, up to 40 µM [10]: > 90%
- viability at 24 h, 100 µM [11]: 86.1%
- IC50 (PC-12 [12]): 1.86 µM
- Activity (PC-12 [14]): Active
